In assay [1] the target is Small conductance calcium-activated potassium channel protein 3 (Rattus norvegicus, UniProt P70605). Kind of assay: Inhibition of SKca channel-mediated after-hypepolarization in rat sympathetic neurons. It is filed as cell-based, Sympathetic neuron. Summed up: (§1)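 Rat sympathetic neurones (SK3 SKCa), short-term tissue culture. Action potentials evoked by depolarizing current pulses; afterhyperpolarization amplitude measured before, during and after compound applied in external solution at 2–4 concentrations, at least three neurones. Dequalinium reference in each assay. Hill fits with common Hill coefficient and maximum inhibition per assay gave IC50; EMR = test/dequalinium concentration for 50% AHP inhibition, by simultaneous weighted nonlinear least squares.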

For assay [2], the target named is Small conductance calcium-activated potassium channel protein 3 (Rattus norvegicus) (UniProt P70605). Briefly: Ratio of concentration drug to dequalinium to cause 50% inhibition of SKca channel-mediated after-hypepolarization in rat sympathetic neurons. It is filed as cell-based. To be noted: Sympathetic neuron. The method in brief:
as §1

SMILES strings stand for the structures.

Chain of Small conductance calcium-activated potassium channel protein 3 (Rattus norvegicus) (P70605 whole entry): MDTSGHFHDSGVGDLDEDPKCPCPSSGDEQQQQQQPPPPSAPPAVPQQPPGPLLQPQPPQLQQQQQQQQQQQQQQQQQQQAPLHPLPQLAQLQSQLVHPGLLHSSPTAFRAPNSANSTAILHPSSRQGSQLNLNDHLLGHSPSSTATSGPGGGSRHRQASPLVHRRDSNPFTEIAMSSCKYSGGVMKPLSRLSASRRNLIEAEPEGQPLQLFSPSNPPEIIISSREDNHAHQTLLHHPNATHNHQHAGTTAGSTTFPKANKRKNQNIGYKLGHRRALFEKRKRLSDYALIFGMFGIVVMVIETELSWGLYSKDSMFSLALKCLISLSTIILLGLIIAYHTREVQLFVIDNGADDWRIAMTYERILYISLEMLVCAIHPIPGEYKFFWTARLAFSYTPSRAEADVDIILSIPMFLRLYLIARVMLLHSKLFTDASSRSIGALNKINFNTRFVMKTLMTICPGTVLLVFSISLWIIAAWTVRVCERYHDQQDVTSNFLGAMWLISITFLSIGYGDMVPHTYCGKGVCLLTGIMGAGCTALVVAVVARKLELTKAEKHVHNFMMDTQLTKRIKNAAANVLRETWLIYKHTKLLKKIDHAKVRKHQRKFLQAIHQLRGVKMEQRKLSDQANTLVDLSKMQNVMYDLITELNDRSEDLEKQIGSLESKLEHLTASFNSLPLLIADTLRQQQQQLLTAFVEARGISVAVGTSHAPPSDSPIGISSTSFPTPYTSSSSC
Chain of Small conductance calcium-activated potassium channel protein 3 (P70605 whole entry): as above

With `N=C(N)NCCCNC(=O)/C=C/C(=O)N(CCCNC(=N)N)Cc1ccc(-c2ccc(CN)cc2)cc1`, in assay [1], the IC50 turned out to be 17000 nM. The EMR in assay [2] is 33.

For `N=C(N)NCCCNC(=O)/C=C\C(=O)N(CCCCCCCCN)CCCNC(=N)N`, the IC50 in assay [1] was above 30000 nM.

As to `c1cc2cc(c1)C[n+]1ccc(c3ccccc31)NCc1ccc(cc1)CNc1cc[n+](c3ccccc13)C2`, the EMR in assay [2] came out at 0.01.

Regarding `NC(N)=NCc1ccc(/C=C\c2ccc(CN=C(N)N)cc2)cc1`, the IC50 in assay [1] amounted to 25000 nM.

With `Cc1cc(N)c2ccccc2[n+]1CCCCCCCCCC[n+]1c(C)cc(N)c2ccccc21`, the EMR in assay [2] stood at 1.

In the case of `NCCCCCCCCN(CCCNc1ccnc2ccccc12)C(=O)/C=C/C(=O)NCCCNc1ccnc2ccccc12`, in assay [1], the IC50 was 490 nM. Moreover, the EMR in assay [2] came out at 0.59.

On to `c1ccc2c(NCCCCCN(CCCNc3ccnc4ccccc34)c3cc(OCCCNc4ccnc5ccccc45)cc(OCCCNc4ccnc5ccccc45)c3)ccnc2c1`, for which the half-inhibitory concentration (IC50) in assay [1] is 93 nM. In addition, in assay [2], the EMR is 0.17.

For `N=C(N)NCc1ccc(/C=C\c2ccc(CNC(=N)N)cc2)cc1`, the EMR in assay [2] is 59.

For the molecule `c1ccc2c(NCCCCCN(CCCNc3ccnc4ccccc34)Cc3cc(OCCCNc4ccnc5ccccc45)cc(OCCCNc4ccnc5ccccc45)c3)ccnc2c1`, the IC50 in assay [1] is 130 nM. Also, the EMR in assay [2] was determined as 0.23.

As to `Nc1cc[n+](CCCC=C(CCCC[n+]2ccc(N)c3ccccc32)CCCC[n+]2ccc(N)c3ccccc32)c2ccccc12`, in assay [2], the EMR turned out to be 0.1.

With `c1ccc2c(c1)c1cc[n+]2CCCCC[n+]2ccc(c3ccccc32)NCCCCCN1`, in assay [2], the EMR turned out to be 0.003.

As to `N=C(N)NCCCNC(=O)/C=C/C(=O)N(CCCCCCCCN)CCCNC(=N)N`, the IC50 in assay [1] was found to be 27000 nM.

As for `c1ccc2c(NCCCOc3ccc(CCNc4ccnc5ccccc45)cc3OCCCNc3ccnc4ccccc34)ccnc2c1`, the IC50 in assay [1] stood at 270 nM. The EMR in assay [2] stood at 0.31.

As to `c1ccc2c(NCCCNCc3cc(OCCCNc4ccnc5ccccc45)cc(OCCCNc4ccnc5ccccc45)c3)ccnc2c1`, the IC50 in assay [1] turned out to be 360 nM. Moreover, in assay [2], the EMR was found to be 0.48.

Consider `c1ccc2c(NCCCNc3cc(OCCCNc4ccnc5ccccc45)cc(OCCCNc4ccnc5ccccc45)c3)ccnc2c1`, for which the IC50 in assay [1] came to 220 nM. Also, the EMR in assay [2] came out at 0.26.

For `c1cc(OCCCNc2ccnc3ccccc23)c(OCCCNc2ccnc3ccccc23)c(OCCCNc2ccnc3ccccc23)c1`, the IC50 in assay [1] turned out to be 130 nM. Also, the EMR in assay [2] amounted to 0.23.

As for `CC[n+]1ccc(NCCCOc2cccc(OCCCNc3cc[n+](CC)c4ccccc34)c2OCCCNc2cc[n+](CC)c3ccccc23)c2ccccc21`, the IC50 in assay [1] came out at 86 nM. Further, the EMR in assay [2] was 0.16.

The values above are taken from ChEMBL document CHEMBL1143731, “Synthesis and pharmacological testing of polyaminoquinolines as blockers of the apamin-sensitive Ca2+-activated K+ channel (SK(Ca))” (Bioorg Med Chem, 2007).
